Assay results reported in ChEMBL document CHEMBL1125298, “Hypocholesterolemic activity of synthetic and natural tocotrienols” (J Med Chem, 1992).
Values joined by “and” are separate entries in the source; they are usually repeats but may differ in a detail not shown here. Identical values can stand only once.

What was measured:
[1] = tested on: HepG2; test: Compound evaluated for percent inhibition of cholesterol synthesis from HMG-CoA Reductase in HepG2 cell; assay type: functional, Homo sapiens
[2] = tested on: HepG2; test: Compound evaluated for percent inhibition of cholesterol synthesis from [14C]acetate in HepG2 cell; assay type: functional, Homo sapiens; parameters: concentration or dose not given beside the values
[3] = organism: Rattus norvegicus; test: Compound was evaluated for percent inhibition of cholesterol biosynthesis in primary rat hepatocytes at a concentration of 1100 ug/mL (pre-incubated for 45 min); assay type: functional; conditions: Hepatocyte
[4] = organism: Rattus norvegicus; test: Compound was evaluated for percent inhibition of cholesterol biosynthesis in primary rat hepatocytes at a concentration of 550 ug/mL (pre-incubated for 45 min); assay type: functional; conditions: Hepatocyte
[5] = organism: Rattus norvegicus; test: Inhibitory concentration required to inhibit cholesterol biosynthesis in rat hepatocytes; assay type: functional, Hepatocyte
[6] = organism: Rattus norvegicus; test: Compound was evaluated for percent inhibition of cholesterol biosynthesis in primary rat hepatocytes at a concentration of 2200 ug/mL (pre-incubated for 45 min); assay type: functional; conditions: Hepatocyte
[7] = organism: Rattus norvegicus; test: Compound was evaluated for percent inhibition of cholesterol biosynthesis in primary rat hepatocytes at a concentration of 138 ug/mL (pre-incubated for 45 min); assay type: functional; conditions: Hepatocyte
[8] = organism: Rattus norvegicus; test: Compound was evaluated for percent inhibition of cholesterol biosynthesis in primary rat hepatocytes at a concentration of 275 ug/mL (pre-incubated for 45 min); assay type: functional; conditions: Hepatocyte
[9] = organism: Gallus gallus; test: Compound is evaluated for the effect on lipid metabolism in 6-week-old male chickens at a concentration of 20 ppm in the diet and measured for HDL cholesterol; assay type: functional
[10] = organism: Gallus gallus; test: picomoles of mevalonic acid synthesized per minute per mg of microsomal protein; assay type: functional, organism-based
[11] = organism: Gallus gallus; test: Compound is evaluated for the effect on lipid metabolism in 6-week-old male chickens at a concentration of 20 ppm in the diet and measured for LDL cholesterol; assay type: functional
Summary of the method: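 Male chicks were raised 2 weeks on a corn-soybean control diet, then fed 4 weeks on control diet or the same diet with compound added. All birds were fasted 36 h and refed 48 h before sacrifice. Serum cholesterol is given as mg/100 mL.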

[12] = organism: Gallus gallus; test: Compound is evaluated for the effect on lipid metabolism in 6-week-old male chickens at a concentration of 20 ppm in the diet and measured for total cholesterol; assay type: functional
[13] = organism: Rattus norvegicus; test: Percent inhibition at 250 ug/mL of binary mixtures of compound and alpha-tocotrienol on cholesterol synthesis in rat hepatocytes; assay type: functional, Hepatocyte
[14] = organism: Rattus norvegicus; test: Percent inhibition at 250 ug/mL of binary mixtures of compound and delta-tocotrienol on cholesterol synthesis in rat hepatocytes; assay type: functional, Hepatocyte
[15] = organism: Rattus norvegicus; test: Percent inhibition at 250 ug/mL of binary mixtures of compound and gamma-tocotrienol on cholesterol synthesis in rat hepatocytes; assay type: functional, Hepatocyte
[16] = organism: Rattus norvegicus; test: Percent inhibition of cholesterol biosynthesis in rat hepatocytes at a concentration of 210 (micro g/mL); assay type: functional, Hepatocyte
[17] = organism: Rattus norvegicus; test: Compound is evaluated for the inhibition of cholesterol biosynthesis in isolated rat hepatocytes at the concentration 250 (ug/mL); assay type: functional, Hepatocyte
[18] = organism: Rattus norvegicus; test: Compound is evaluated for the inhibition of cholesterol biosynthesis in isolated rat hepatocytes at the concentration 500 ug/mL; assay type: functional, Hepatocyte
[19] = organism: Rattus norvegicus; test: Inhibitory concentration required to inhibit cholesterol synthesis in isolated rat Hepatocytes; no inhibition; assay type: functional; conditions: hepatocyte

CC(C)=CCC/C(C)=C/CC/C(C)=C/CCC1(C)CCc2cc(O)ccc2O1 (racemic)
Inhibition [1]: 56% | Inhibition [2]: 63%

CC(C)=CCC/C(C)=C/CC/C(C)=C/CC[C@]1(C)CCc2cc(O)ccc2O1 (mixture of isomers)
inhibition at 1100 µg/mL [3]: 60% | inhibition at 550 µg/mL [4]: 45% | Inhibition [5]: 31% | inhibition at 2200 µg/mL [6]: 70% | IC50 [7]: 600 µg/mL | inhibition at 275 µg/mL [8]: 38%

Cc1c(C)c2c(c(C)c1O)CC[C@@](C)(CCC[C@H](C)CCC[C@H](C)CCCC(C)C)O2 [ALPHA-TOCOPHEROL]
HDL cholesterol [9]: 113 mg 100ml-1 | HMGR activity [10]: 1300 | LDL cholesterol [11]: 72 mg 100ml-1 | Total cholesterol [12]: 190 mg 100ml-1 | Inhibition [13]: 3% | Inhibition [14]: 49% | Inhibition [15]: 42% | Inhibition [16]: 0% | Inhibition [17]: 0% | Inhibition [18]: 2% and 0% | IC50 [19]: Not Active

COCCOCOc1cc2c(c(C)c1C)OC(C)(CC/C=C/CCC=C(C)C)CC2 (configuration not stated)
Inhibition [2]: 19%

Cc1c(O)cc2c(c1C)OC(C)(CCCC(C)CCCC(C)CCCC(C)C)CC2 (configuration not stated)
Inhibition [1]: 0% | Inhibition [2]: 3%
